Experimental data: ChEMBL document CHEMBL1128503 (J Med Chem, 1995)

What was measured:
[1] = target: T1, Sodium-dependent dopamine transporter (Rattus norvegicus, UniProt P23977); assay: Binding affinity towards dopamine transporter using [3H]-mazindol as radioligand in rat striatal membranes.; assay type: cell membranes
How it was run: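 Competition assay: test analogues displace [3H]mazindol binding in rat striatal membranes. This radioligand labels a single high-affinity, sodium-dependent cocaine site on the dopamine carrier.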

[2] = target: T1, Sodium-dependent dopamine transporter; assay: Inhibition of [3H]dopamine […] to rat striatal synaptosome dopamine transporter; assay type: tissue-based, Brain

T1 sequence (P23977 whole entry): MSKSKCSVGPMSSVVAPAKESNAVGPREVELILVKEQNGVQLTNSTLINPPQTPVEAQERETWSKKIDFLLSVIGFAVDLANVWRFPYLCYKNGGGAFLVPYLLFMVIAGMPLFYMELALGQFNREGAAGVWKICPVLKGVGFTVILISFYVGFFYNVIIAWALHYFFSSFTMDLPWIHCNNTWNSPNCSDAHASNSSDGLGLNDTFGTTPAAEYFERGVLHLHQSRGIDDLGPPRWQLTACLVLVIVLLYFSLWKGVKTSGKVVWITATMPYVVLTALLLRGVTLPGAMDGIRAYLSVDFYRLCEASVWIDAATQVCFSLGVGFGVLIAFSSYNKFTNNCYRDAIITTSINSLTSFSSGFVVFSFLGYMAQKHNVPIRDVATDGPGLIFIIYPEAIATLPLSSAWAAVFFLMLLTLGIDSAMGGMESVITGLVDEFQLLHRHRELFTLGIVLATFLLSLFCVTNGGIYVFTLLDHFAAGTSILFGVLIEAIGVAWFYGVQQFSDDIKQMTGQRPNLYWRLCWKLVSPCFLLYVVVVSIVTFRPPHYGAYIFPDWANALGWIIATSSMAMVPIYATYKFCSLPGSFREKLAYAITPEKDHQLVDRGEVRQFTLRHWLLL

CC[C@@H]1C2CCC(C[C@@H]1c1ccc(Cl)cc1)N2C (stereo not given in full) was tested, and the Ki [1] was 2.17 nM and the Ki [2] was 2.35 nM.

With CCCC[C@@H]1C2CCC(C[C@@H]1c1ccc(Cl)cc1)N2C (stereo not given in full) the Ki [1] was 1.21 nM and the Ki [2] was 0.84 nM.

Molecule C=C[C@@H]1C2CCC(C[C@@H]1c1ccc(Cl)cc1)N2C (stereo not given in full) has a Ki [1] of 0.59 nM and a Ki [2] of 2.47 nM.

CCC[C@@H]1C2CCC(C[C@@H]1c1ccc(Cl)cc1)N2C (stereo not given in full) showed a Ki [1] of 0.94 nM and a Ki [2] of 1.08 nM.

With COC(=O)C1C2CC[C@H](C[C@@H]1c1ccc(Cl)cc1)N2C (stereo not given in full) the Ki [1] was 0.83 nM and the Ki [2] was 2.85 nM.

Work on CCC[C@@H]1C2CCC(C[C@@H]1c1ccccc1)N2C (stereo not given in full) yielded a Ki [1] of 1.87 nM and a Ki [2] of 1.61 nM.

With CN1C2CCC1[C@@H](CCc1ccccc1)[C@@H](c1ccc(Cl)cc1)C2 (stereo not given in full) the Ki [1] was 1.46 nM and the Ki [2] was 1.54 nM.

Molecule CN1C2CCC1[C@@H](/C=C/Cl)[C@@H](c1ccc(Cl)cc1)C2 (stereo not given in full) has a Ki [1] of 0.42 nM and a Ki [2] of 1.13 nM.

CCCCCC[C@@H]1C2CCC(C[C@@H]1c1ccc(Cl)cc1)N2C (stereo not given in full) showed a Ki [1] of 156 nM and a Ki [2] of 271 nM.

Molecule CN1C2CCC1[C@@H](/C=C\Cl)[C@@H](c1ccc(Cl)cc1)C2 (stereo not given in full) has a Ki [1] of 0.22 nM and a Ki [2] of 0.88 nM.
